An excerpt weighted towards active compounds, which were near 1.8% of everything screened.
NPY Y1 blocker = NPY-Y1 (human) receptor antagonism. HEK293-CNG Y1 cells, membrane potential fluorescence; NPY at EC95, then isoproterenol. AID 1040. inhibition, % at 3.6 µM. 200,000 compounds, 1% hits;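 active = inhibition above the campaign mean inhibition of all tested compounds plus 3 SD, cut at about 20% in these data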;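 note: 0% = DMSO wells given NPY plus isoproterenol and 100% = isoproterenol alone without NPY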
Target sequence (P25929 whole entry, looked up): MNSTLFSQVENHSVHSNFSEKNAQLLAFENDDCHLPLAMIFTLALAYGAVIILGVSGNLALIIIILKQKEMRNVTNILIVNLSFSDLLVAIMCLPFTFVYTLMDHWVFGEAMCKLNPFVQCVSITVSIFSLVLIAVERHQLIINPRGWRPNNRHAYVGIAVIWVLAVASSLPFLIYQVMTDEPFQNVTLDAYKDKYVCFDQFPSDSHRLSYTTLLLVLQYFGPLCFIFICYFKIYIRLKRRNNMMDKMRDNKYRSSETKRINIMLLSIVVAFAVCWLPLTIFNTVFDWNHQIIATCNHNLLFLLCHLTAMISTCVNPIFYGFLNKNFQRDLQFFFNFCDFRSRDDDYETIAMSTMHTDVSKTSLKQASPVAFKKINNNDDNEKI
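Test system – HEK293 Y1/CNG channel cell line · Also added – NPY agonist 25 nM, then isoproterenol 1 µM plus Ro 20-1724 25 µM · Compound dosing – one concentration, 3.6 µM, in 0.4% DMSO · Schedule – compound incubation 1 h at room temperature, readout 45 min post-stimulation · Technique – fluorescence, membrane potential probe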
NPY Y2 blocker = NPY-Y2 (human) receptor antagonism; P49146; NPY-Y2 expressing cells, antagonist mode; inhibition, % at 2.7 µM; AID 793; 140,000 compounds, 0.99% hits;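 note: 0% = vehicle with agonist challenge and 100% = reference antagonist with challenge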
NPY-Y1 PAM-ag = potentiators or agonists of human neuropeptide Y receptor Y1 | NPY-Y1 expressing cells, potentiator/agonist activation | activation, % at 3.6 µM | 220,000 compounds, 0.37% hits; in the data active = activation above about 33%, passing the limit was not always enough;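 note: cells stimulated with NPY at EC10 then isoproterenol at EC100; 0% = low agonist plus stimulus and 100% = saturating agonist plus stimulus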
NPY-Y2 PAM-ag = potentiates or activates human NPY-Y2 receptor; 220,000 compounds, 0.45% hits; activation, % at 3.6 µM; cells expressing NPY-Y2, potentiator/agonist read-out; in the data active = activation above about 27%;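 note: cells stimulated with NPY near EC25 plus isoproterenol at EC100; 0% = vehicle plus submaximal agonist and 100% = vehicle plus saturating agonist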
NPY1 antag conf = human NPY-Y1 antagonism, confirmation. shares compounds with NPY Y1 blocker. HEK293-CNG NPY-Y1, membrane potential fluorescence, cAMP; NPY challenge against isoproterenol-raised cAMP. inhibition, % at 3.6 µM. 1,200 compounds, 21% hits; in the data active = inhibition above about 20%;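 note: 0% = vehicle with agonist plus stimulus and 100% = stimulus alone without agonist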
NPY-Y2 antag ct = counter-screen for NPY-Y1 antagonists: human NPY-Y2 antagonism. 1,200 compounds, 28% hits. inhibition, % at 3.6 µM. HEK293 NPY-Y2 CNG membrane potential fluorescence; cells given NPY, then isoproterenol. shares compounds with NPY Y1 blocker. AID 1255;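 note: 0% = DMSO with agonist challenge and 100% = reference antagonist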
The depositor's hits bear a star; . = no result given. Cut-off read from the data, not from the text of the source, unless noted: active = inhibition above about 17%; inactive = the rest.

SMILES	NPY Y1 blocker	NPY Y2 blocker	NPY-Y1 PAM-ag	NPY-Y2 PAM-ag	NPY1 antag conf	NPY-Y2 antag ct
Cc1ccc(NC(=O)CCC(=O)NNC(=O)COc2cccc3ccccc23)c(C)c1	0	10	-12	-19	.	.
CCOC(=O)C1(CCOc2ccccc2)CCN(Cc2cccn2-c2ncccn2)CC1	25*	.	-10	-25	11	12
CCC(=O)N1CCc2cc(S(=O)(=O)CCC(=O)Nc3ccc(C)cn3)ccc21	3	.	1	-3	.	.
COc1ccc(CSc2nc3ccccc3c(=O)n2CCCN2CCOCC2)cc1F	28*	.	-35	-22	14	14
Clc1ccc(-c2nnc(-c3ccccc3Cl)o2)cc1	25*	7	-12	-4	8	8
C=COCCn1c(-c2nonc2N)nc2ccccc21	11	10	-7	-2	.	.
Cc1nn(C)c(C(=O)Nc2ccc(Cn3cccn3)cc2)c1[N+](=O)[O-]	25*	0	10	-11	-1	0
Cc1cc2nc(SCCOC(=O)Nc3cccc(Cl)c3)nc(C)c2cc1C	13	13	-21	-3	.	.
Cc1ccc(C(=O)N2c3ccccc3N(Cc3ccccc3)C(=O)C2(C)C)cc1	30*	10	-40	35	13	7
COC(=O)[C@@]1(Cc2ccc(F)cc2)[C@H]2c3cc(C(=O)N4CCCC4)n(Cc4ccc(C(F)(F)F)nc4)c3C[C@H]2CN1C(=O)c1ccccc1	28*	16	-9	-3	28*	9
CCOc1nc(-c2ccc(Cl)cc2Cl)ccc1C#N	36*	13	-19	-13	16	11
COc1cccc(NC(=O)c2cc(-c3ccncc3)nc3c(C)cc(C)cc23)c1	22*	.	-62	-67	28*	29*
OCCNCc1cc(Br)ccc1OCc1ccc(Cl)cc1	24*	12	-8	-5	8	13
O=C(CSc1ccc2c(c1)OCCO2)NCCc1ccc(Cl)cc1Cl	20*	12	-44	-21	8	7
O=[N+]([O-])c1ccc(S(=O)(=O)Nc2nc3ccccc3nc2Nc2ccccc2)cc1	-3	.	26	1	.	.
Cc1cccc(C2c3[nH]c4ccccc4c3CCN2Cc2cccn2-c2ncccn2)c1 (stereo not given)	32*	.	-23	-4	14	14
COc1cc(CCN2C(=O)N[C@@H](CCc3ccccc3)C(C(C)=O)=C2C)cc(OC)c1OC	0	2	-20	-2	.	.
O=C(c1ccccc1)N1CCN(S(=O)(=O)c2cccc(NS(=O)(=O)c3ccccc3)c2)CC1	-2	.	-11	-12	.	.
N=c1n(CCN2CCCC2)c2ccccc2n1CC(O)c1ccc(Cl)c(Cl)c1 (stereo not given)	43*	.	-33	-28	16	29*
Cc1cccc(NC(=O)NNC(=O)c2cc3ccccc3cc2O)c1C	24*	.	-21	-5	15	13
CCNc1nc(N2CCCC2)nc(N2CCCC2)n1	15	.	19	-15	.	.
CC(C)COc1ccc(Br)cc1CNC(C)(C)C	28*	.	1	26	20	10
CC1CC(C)C[N+](=C2C=C(N3CCCC3)CC(C)(C)C2)C1 (stereo not given)	42*	.	-10	15	31*	13
CC(C)c1nnc(SCC(=O)NCc2ccco2)n1C	-4	1	12	-1	.	.
COc1ccccc1NC(=O)COC(=O)/C=C/c1ccc2c(c1)OCO2	27*	.	-29	-49	11	7
SMILES	NPY Y1 blocker	NPY Y2 blocker	NPY-Y1 PAM-ag	NPY-Y2 PAM-ag	NPY1 antag conf	NPY-Y2 antag ct
Cc1ccc(-c2noc(CCCN3C(=O)c4ccccc4C3=O)n2)cc1	10	11	0	4	.	.
COc1ccc(C/C(C)=N/NC(=O)c2cccnc2)cc1	-1	1	12	-1	.	.
CCOC(=O)c1c(C)[nH]c(C(=O)COC(=O)CNC(=O)c2ccc(Cl)cc2Cl)c1C	-1	4	-3	3	.	.
COc1ccc(C2c3[nH]c4ccccc4c3CCN2Cc2cccn2-c2ncccn2)cc1C (stereo not given)	67*	.	-12	-4	41*	32*
CCOC(=O)N1CCN(CC(O)COC(CC)c2ccccc2)CC1 (stereo not given)	-4	-2	2	7	.	.
CCOc1ccc(-n2c(-c3ccccc3)c[n+]3c2CCCCC3)cc1	24*	15	-36	12	14	17*
c1ccc(-c2ccccc2OCCCN2CCCCCC2)cc1	26*	.	-15	-10	11	13
CCOc1ccc(-n2c(=O)c3sccc3n(CC(=O)Nc3cccc(OC)c3)c2=O)cc1	0	.	15	19	.	.
Cc1ccccc1NC(=O)C1CCC(C)(C(=O)O)C1(C)C (stereo not given)	2	2	-1	5	.	.
c1csc(-c2nn3c(C4COc5ccccc5O4)nnc3s2)c1 (stereo not given)	24*	2	-26	-15	7	7
CS(=O)Cc1cc(Sc2ccccc2)nc(-c2ccncc2)n1 (stereo not given)	2	.	-2	3	.	.
CCCCCCCCCCOC(=O)C[N+](C)(C)C/C=C(/C)Cl	23*	15	-1	-3	11	12
Cc1csc(NC(=O)c2cc(-c3ccccc3)nc3ccccc23)n1	22*	13	-105	-30	19	12
CC(C)(C)n1nnnc1C(c1ccc(C(F)(F)F)cc1)N(Cc1ccccc1)Cc1ccco1 (stereo not given)	47*	7	-4	-5	29*	11
Cc1cc(C(C)(C)C)oc1C(=O)N(CC(=O)NC1CCCC1)c1ccc(F)cc1	27*	15	-4	0	6	6
O=C(c1cc(-c2cccs2)on1)N1CCN(c2ccccc2)CC1	25*	13	-32	-22	8	9
OC(COc1ccc2c(c1)OCO2)CN1CCN(c2ccc(F)cc2)CC1 (stereo not given)	2	.	-9	-15	.	.
CC12COC3(C(=O)Nc4ccc5ccccc5c4)CC1CCC32C (stereo not given)	23*	.	-19	-20	13	24*
CC1CCN(C(=O)CSc2nc3ccccc3c(=O)n2Cc2ccc3c(c2)OCO3)CC1	21*	12	-43	-20	4	6
CCC(C(=O)N1CCc2ccccc2C1)n1nc(C)n2c(cc3occc32)c1=O (stereo not given)	0	4	13	7	.	.
Cc1ccc(NN2C(=O)C=C(c3ccccc3)C2=O)cc1	6	.	5	9	.	.
CC1=Nc2cccc([N+](=O)[O-])c2NC(=O)C1	2	.	-17	-8	.	.
C=CCN1C(=O)C2C3CC(=O)C(c4ccccc43)C2C1=O (stereo not given)	-3	.	12	8	.	.

From PubChem
